Results from ChEMBL document CHEMBL4334468, “Exploring Mitochondria-Mediated Intrinsic Apoptosis by New Phytochemical Entities: An Explicit Observation of Cytochrome c Dynamics on Lung and Melanoma Cancer Cells” (J Med Chem, 2019).
The source made the active and inactive calls. The rule behind the calls is not given here.

Tests used:
A549 [1] = experiment: Cytotoxicity in human A549 cells assessed as reduction in cell viability incubated for 24 hrs by MTT assay; format: functional, cell-based
Procedure, shortened: (§1)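 MTT viability assay on A375 melanoma, A549 lung adenocarcinoma and WI-38 normal lung fibroblast cells after 24 and 48 h treatment. IC50 values are in µM, expressed as mean ± SD.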

A-375 [2] = experiment: Cytotoxicity in human A375 cells assessed as reduction in cell viability incubated for 48 hrs by MTT assay; format: functional, cell-based; procedure, shortened: as §1
WI-38 [3] = experiment: Cytotoxicity in human WI38 cells assessed as reduction in cell viability incubated for 24 hrs by MTT assay; format: cell-based; procedure, shortened: as §1
A549 [4] = experiment: Cytotoxicity in human A549 cells assessed as reduction in cell viability incubated for 48 hrs by MTT assay; format: functional, cell-based; procedure, shortened: as §1
WI-38 [5] = experiment: Cytotoxicity in human WI38 cells assessed as reduction in cell viability incubated for 48 hrs by MTT assay; format: cell-based; procedure, shortened: as §1
A-375 [6] = experiment: Cytotoxicity in human A375 cells assessed as reduction in cell viability incubated for 24 hrs by MTT assay; format: functional, cell-based; procedure, shortened: as §1
[7] = Antioxidant activity assessed as DPPH radical scavenging activity at 1 to 1000 ug/ml incubated for 30 mins by spectrophotometry; format: functional
A-375 [8] = experiment: Induction of GSH depletion in human A375 cells by fluorimetry; format: functional, cell-based
A549 [9] = experiment: Induction of GSH depletion in human A549 cells by fluorimetry; format: functional, cell-based
[10] = Antioxidant activity assessed as hydroxyl radical scavenging activity at 1 to 1000 ug/ml incubated for 1 hr; format: functional
[11] = Antioxidant activity at 1 to 1000 ug/ml incubated for 90 mins by FRAP assay; format: functional
[12] = Homo sapiens, A549, 24 h, read-out: IC50
[13] = Homo sapiens, A-375, 48 h, read-out: IC50
[14] = Homo sapiens, A549, 48 h, read-out: IC50
[15] = Homo sapiens, A-375, 24 h, read-out: IC50
[16] = Homo sapiens, WI-38, 48 h, read-out: IC50

SMILES	IC50 (A549 [1]; [12])	IC50 (A-375 [2]; [13])	IC50 (WI-38 [3]; wi-38)	IC50 (A549 [4]; [14])	IC50 (WI-38 [5]; wi-38)	IC50 (A-375 [6]; [15])	Activity [7]	Activity (A-375 [8])	Activity (A549 [9])	Activity [10]	Activity [11]	IC50 (A549 [1]; a549)	IC50 (A549 [4]; a549)	IC50 (A-375 [6]; a-375)	IC50 (A-375 [2]; a-375)	IC50 (WI-38 [5]; [16])	IC50 (WI-38 [3]; Homo sapiens, WI-38, 24 h, read-out: IC50)
COc1cc(C2Oc3cc(-c4cc(=O)c5c(O)cc(O)cc5o4)ccc3OC2c2cc(C(=O)Nc3ccc(C(F)(F)F)cc3)on2)ccc1O (configuration not stated)	3.6 µM	0.95 µM	Non-Toxic	0.76 µM	Non-Toxic	4 µM											
COc1cc(C2Oc3cc(-c4cc(=O)c5c(O)cc(O)cc5o4)ccc3OC2/C=C2/C(=O)ONC2c2ccccc2)ccc1O (configuration not stated)	13.5 µM	15.6 µM	Non-Toxic	10 µM	Non-Toxic	18.5 µM											
COc1cc(C2Oc3cc(-c4cc(=O)c5c(O)cc(O)cc5o4)ccc3OC2CO)ccc1O (configuration not stated)	88.6 µM	49.2 µM	Non-Toxic	68 µM	Non-Toxic	71.6 µM	inactive	inactive	inactive	inactive	inactive						
COc1cc(C2Oc3cc(-c4cc(=O)c5c(O)cc(O)cc5o4)ccc3OC2c2cc(CN)on2)ccc1O (configuration not stated)	5.2 µM	4.6 µM	Non-Toxic	2.2 µM	Non-Toxic	7.5 µM											
COc1cc(C2Oc3cc(-c4cc(=O)c5c(O)cc(O)cc5o4)ccc3OC2c2cc(C(=O)NS(=O)(=O)c3ccccc3)on2)ccc1O (configuration not stated)	51 µM	3.5 µM	Non-Toxic	6.3 µM	Non-Toxic	7.2 µM											
COc1cc(C2Oc3cc(-c4cc(=O)c5c(O)cc(O)cc5o4)ccc3OC2/C=C2/C(=O)ONC2c2ccc(C)cc2)ccc1O (configuration not stated)	12.7 µM	6.7 µM	Non-Toxic	9 µM	Non-Toxic	9.2 µM											
COc1cc(C2Oc3cc(-c4cc(=O)c5c(O)cc(O)cc5o4)ccc3OC2c2cc(CO)on2)ccc1O (configuration not stated)		74.9 µM	Non-Toxic		Non-Toxic							Not Active	Not Active	Not Active			
COc1cc(C2Oc3cc(-c4cc(=O)c5c(O)cc(O)cc5o4)ccc3OC2/C=C2/C(=O)ON(c3ccccc3)C2C)ccc1O (configuration not stated)	83 µM		Non-Toxic	71.5 µM	Non-Toxic									Not Active	Not Active		
CCCC1NOC(=O)/C1=C/C1Oc2ccc(-c3cc(=O)c4c(O)cc(O)cc4o3)cc2OC1c1ccc(O)c(OC)c1 (configuration not stated)		60 µM	Non-Toxic		Non-Toxic	92.7 µM						Not Active	Not Active				
COc1cc(C2Oc3cc(-c4cc(=O)c5c(O)cc(O)cc5o4)ccc3OC2c2cc(C(=O)NS(=O)(=O)c3ccc(Cl)cc3)on2)ccc1O (configuration not stated)	8.7 µM	4.2 µM	Non-Toxic	6.6 µM		6.2 µM										54.6 µM	
COc1cc(C2Oc3cc(-c4cc(=O)c5c(O)cc(O)cc5o4)ccc3OC2/C=C2/C(=O)ONC2CCl)ccc1O (configuration not stated)	0.095 µM	0.035 µM		0.07 µM		0.04 µM										4.9 µM	5.5 µM
COc1cc(C2Oc3cc(-c4cc(=O)c5c(O)cc(O)cc5o4)ccc3OC2c2cc(C(=O)NC3CCCCC3)on2)ccc1O (configuration not stated)	80 µM	28.8 µM	Non-Toxic	14.5 µM	Non-Toxic	66.8 µM											
COc1cc(C2Oc3cc(-c4cc(=O)c5c(O)cc(O)cc5o4)ccc3OC2/C=C2/C(=O)ONC2c2ccc(F)cc2)ccc1O (configuration not stated)	1.4 µM	7.9 µM	Non-Toxic	7.5 µM	Non-Toxic	13.7 µM											
COc1cc(C2Oc3cc(-c4cc(=O)c5c(O)cc(O)cc5o4)ccc3OC2/C=C2/C(=O)ONC2C(F)(F)F)ccc1O (configuration not stated)	2.1 µM	0.83 µM	Non-Toxic	16.4 µM		2 µM										95 µM	
COc1cc(C2Oc3cc(-c4cc(=O)c5c(O)cc(O)cc5o4)ccc3OC2c2noc(C)c2CO)ccc1O (configuration not stated)	68 µM	46.5 µM	Non-Toxic	51 µM	Non-Toxic	68.7 µM											
COc1cc(C2Oc3cc(-c4cc(=O)c5c(O)cc(O)cc5o4)ccc3OC2/C=C2/C(=O)ONC2c2ccc(Cl)cc2)ccc1O (configuration not stated)	2 µM	0.94 µM	Non-Toxic	1.2 µM	Non-Toxic	1.2 µM											
COc1cc(C2Oc3cc(-c4cc(=O)c5c(O)cc(O)cc5o4)ccc3OC2c2cc(C(C)(C)O)on2)ccc1O (configuration not stated)	4.8 µM	0.65 µM	Non-Toxic	2.9 µM	Non-Toxic	1.43 µM											
COc1cc(C2Oc3cc(-c4cc(=O)c5c(O)cc(O)cc5o4)ccc3OC2c2cc(Cc3ccccc3)on2)ccc1O (configuration not stated)	7 µM	0.9 µM	Non-Toxic	3.9 µM	Non-Toxic	4.6 µM											
COc1cc(C2Oc3cc(-c4cc(=O)c5c(O)cc(O)cc5o4)ccc3OC2/C=C2/C(=O)ONC2C)ccc1O (configuration not stated)			Non-Toxic		Non-Toxic							Not Active	Not Active	Not Active	Not Active		
COc1cc(C2Oc3cc(-c4cc(=O)c5c(O)cc(O)cc5o4)ccc3OC2c2cc(-c3ccc(C)cc3)on2)ccc1O (configuration not stated)			Non-Toxic	77.4 µM	Non-Toxic							Not Active		Not Active	Not Active		
COc1cc(C2Oc3cc(-c4cc(=O)c5c(O)cc(O)cc5o4)ccc3OC2/C=C2/C(=O)ON(C)C2C)ccc1O (configuration not stated)	4.5 µM	2.4 µM	Non-Toxic	3.8 µM		3.1 µM										68 µM	
COc1cc(C2Oc3cc(-c4cc(=O)c5c(O)cc(O)cc5o4)ccc3OC2C=O)ccc1O (configuration not stated)	96 µM	43.8 µM	Non-Toxic	87.8 µM	Non-Toxic	63 µM											
